Assay results of several laboratories.
Lines come from different studies, so protocols differ. Converted amounts (≈) assume the structure as drawn.

O=C(Cn1ccnc1[N+](=O)[O-])NCc1ccccc1 — IC50 (Trypanosoma cruzi; parasite growth; LLC-MK2; 48 h, intracellular, amastigote): 0.71 µg/mL
CC1CCC(C(C)C)C(OC2=C(Cl)C(=O)c3ccccc3C2=O)C1 (stereo not shown) — MIC (Alternaria alternata; microbial growth, broth dilution): 12 µg/mL (≈ 34.6 µM)
CN1CCN(c2ncc(-c3ccc4nncc(Nc5cnccn5)c4c3)cn2)CC1 — EC50 (Trypanosoma cruzi; parasite growth; C2C12; intracellular, amastigote): > 10 µM
OC(Cn1cncn1)(Cn1cncn1)c1ccc(F)cc1F — MIC (Alternaria alternata; microbial growth, broth dilution): 10 µg/mL (≈ 32.7 µM)
COC(=O)N[C@H](C(=O)N1CC2(CC2)C[C@H]1c1nc(-c2ccc3c(c2)C(F)(F)c2cc(-c4ccc5[nH]c([C@@H]6[C@H]7CC[C@H](C7)N6C(=O)[C@@H](NC(=O)OC)C(C)C)nc5c4)ccc2-3)c[nH]1)C(C)C — IC50 (Trypanosoma cruzi; parasite growth; Vero, TULAHUEN; 72 h, intracellular, amastigote): 60 nM
CN[C@H](CC(C)C)C(=O)N[C@H]1C(=O)N[C@@H](CC(N)=O)C(=O)N[C@H]2C(=O)N[C@H]3C(=O)N[C@H](C(=O)N[C@H](C(=O)O)c4cc(O)cc(O)c4-c4cc3ccc4O)[C@H](O)c3ccc(c(Cl)c3)Oc3cc2cc(c3O[C@@H]2O[C@H](CO)[C@@H](O)[C@H](O)[C@H]2O[C@H]2C[C@](C)(N)[C@H](O)[C@H](C)O2)Oc2ccc(cc2Cl)[C@H]1O — MIC (Staphylococcus haemolyticus; microbial growth; clinical isolate): 0.78 µg/mL (≈ 0.538 µM)
COc1ccc(Nc2cnnc3cc(-c4ccc(N5CCN(C)CC5)cc4)ccc23)nc1 — EC50 (Trypanosoma cruzi; parasite growth; C2C12; intracellular, amastigote): 2.1 µM
CC[C@@H]1/C=C(\C)C[C@H](C)C[C@H](OC)[C@H]2O[C@@](O)(C(=O)C(=O)N3CCCC[C@H]3C(=O)O[C@H](/C(C)=C/[C@@H]3CC[C@H](Cl)[C@H](OC)C3)[C@H](C)[C@@H](O)CC1=O)[C@H](C)C[C@@H]2OC — IC50 (Trypanosoma cruzi; parasite growth; Vero, TULAHUEN; 72 h, intracellular, amastigote): 2130 nM
CN1CCN(c2ncc(-c3ccc4nncc(Nc5ncccn5)c4c3)cn2)CC1 — EC50 (Trypanosoma cruzi; parasite growth; C2C12; intracellular, amastigote): > 10 µM
CC1(C)S[C@@H]2[C@H](NC(=O)[C@H](N)c3ccccc3)C(=O)N2[C@H]1C(=O)O — MIC (Staphylococcus haemolyticus; microbial growth; clinical isolate): > 200 µg/mL
